Test results from PubChem BioAssay.
Active and inactive are the calls of the source.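 How the source made its calls, unless noted: active means current rise at least 3 SD above the untreated control mean in each of two repeat wells; inactive means the rest.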

Molecular target: Potassium voltage-gated channel subfamily KQT member 2 (Rattus norvegicus) (UniProt O88943)
Experiment: KCNQ2 thallium flux enhancement – KCNQ2-CHO-K1 cells, selectivity assay for KCNQ1 potentiator project (AID 493009;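 active means mean duplicate potentiation above the buffer control mean plus 5 SD of buffer wells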;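 further: assay conditions were tuned for KCNQ1 rather than KCNQ2 modulators; signal is max minus min fluorescence divided by baseline after thallium stimulus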)
Details: FluxOR thallium flux fluorescence, at 10 µM; hits give high values, scaled: buffer 0, activator control 100

Potassium voltage-gated channel subfamily KQT member 2 (Rattus norvegicus), sequence (O88943 whole entry, looked up): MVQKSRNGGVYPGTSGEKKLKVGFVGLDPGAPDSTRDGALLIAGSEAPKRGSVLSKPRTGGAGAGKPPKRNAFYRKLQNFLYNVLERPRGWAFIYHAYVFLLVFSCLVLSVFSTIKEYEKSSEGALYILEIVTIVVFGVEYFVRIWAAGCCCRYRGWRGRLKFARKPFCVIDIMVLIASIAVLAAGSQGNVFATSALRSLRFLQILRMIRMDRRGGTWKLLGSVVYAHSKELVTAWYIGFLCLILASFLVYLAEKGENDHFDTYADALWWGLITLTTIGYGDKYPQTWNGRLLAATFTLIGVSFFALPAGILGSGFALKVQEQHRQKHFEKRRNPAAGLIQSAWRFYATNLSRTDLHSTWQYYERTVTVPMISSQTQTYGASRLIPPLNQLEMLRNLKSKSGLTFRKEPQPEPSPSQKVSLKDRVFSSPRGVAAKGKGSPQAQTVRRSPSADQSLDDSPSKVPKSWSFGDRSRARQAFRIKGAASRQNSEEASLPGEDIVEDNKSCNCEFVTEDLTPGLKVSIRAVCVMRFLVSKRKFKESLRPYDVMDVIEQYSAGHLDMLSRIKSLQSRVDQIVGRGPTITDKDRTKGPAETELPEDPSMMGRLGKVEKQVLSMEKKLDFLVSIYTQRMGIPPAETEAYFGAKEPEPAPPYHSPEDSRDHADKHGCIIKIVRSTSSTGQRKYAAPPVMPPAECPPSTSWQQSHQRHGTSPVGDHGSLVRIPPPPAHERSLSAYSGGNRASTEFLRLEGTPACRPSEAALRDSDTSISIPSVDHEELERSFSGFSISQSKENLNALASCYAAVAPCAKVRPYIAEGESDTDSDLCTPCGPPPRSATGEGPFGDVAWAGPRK

SMILES	outcome	potentiation
O=C(O)c1ccc2c(c1)C(=O)N(Cc1ccccc1)C2=O	inactive	–
Cc1cc(NC(=O)CSc2cn(CCNC(=O)c3ccc(F)cc3)c3ccccc23)no1	inactive	–
COc1cccc(N=Nc2ccc(O)c3ncccc23)c1	–	170% (active)
CC(C)(C)C1C/C(=C/c2ccccn2)C(=O)/C(=C/c2ccccn2)C1 (stereo not given)	inactive	–
COc1ccccc1C(=O)NNC(=O)C(=O)NCc1ccccc1	–	218% (active)
CC(Oc1ccc(Br)cc1)c1nc2c3ccccc3nc(=S)n2[nH]1 (stereo not given)	–	178% (active)
O=C(Nc1cccc2cccnc12)c1ccc(Br)o1	inactive	–
CCCCN(CCCC)C(=S)NC(=O)C(C)(C)C	inactive	–
O=C(Nn1c(Cc2cccs2)nc2ccccc2c1=O)c1cccs1	inactive	–
N=C1S/C(=C\c2ccco2)C(=O)N1c1nccs1	–	186% (active)
CC(=O)N(C)c1ccc(NC(=O)Cc2cccc3ccccc23)cc1	inactive	–
C/C(=N\NC(=O)c1cccc(F)c1)c1ccc(Br)s1	inactive	–
O=C(CCC(=O)N1CCOc2ccc(Cl)cc21)NCCN1CCOCC1	inactive	–
COC(=O)c1c(NS(=O)(=O)c2ccc3ccccc3c2)sc2c1CCCC2	–	232% (active)
CCn1c(CSc2nc3ccccc3n2C)nc2ccccc21	inactive	–
CCOC(=O)c1ccc(NC(=S)N2CCSC2c2ccc(Br)cc2)cc1 (stereo not given)	inactive	–
Cc1ccc(CN2CCN(/N=C/C(Br)=C\c3ccccc3)CC2)cc1	inactive	–
Cc1ccc(-c2cc(C(=O)NCc3ccccn3)c3ccccc3n2)cc1C	inactive	–
Cc1[nH]c(=S)sc1Cc1ccc(F)cc1	–	300% (active)
CCCCn1c(=S)[nH]c2ccccc2c1=O	–	187% (active)

SMILES	outcome	potentiation
O=C(NC(=S)Nc1ccc2c(c1)OCCO2)c1ccco1	–	260% (active)
Fc1ccc(NC(=S)N/N=C/c2ccc(F)c(F)c2)c(F)c1	inactive	–
N#CC(c1ccc(Cl)cc1)c1ccc2c(C(F)(F)F)cc(C(F)(F)F)nc2n1 (stereo not given)	–	407% (active)
COc1cc(/C=N/Nc2snc(SC)c2C#N)ccc1O	inactive	–
COc1ccc(NC(=O)CC2C(=O)N(c3ccc(Cl)cc3)C(=S)N2NC(=O)c2cccc(F)c2)cc1 (stereo not given)	inactive	–
Cc1cc(S(=O)(=O)N2CCOCC2)ccc1OCC(=O)Nc1ccc(Br)cc1F	inactive	–
Cn1nccc1C(=O)NC(=S)Nc1cc(Cl)cc(Cl)c1	–	178% (active)
CC1CN(c2nc(-c3ccc(Br)cc3)nnc2-c2ccccc2)CC(C)N1 (stereo not given)	inactive	–
CCOC(=O)c1sc(NC(=O)c2ccncc2)nc1C	–	166% (active)
CCOC(=O)c1c(NC(=S)NCCc2ccccc2)sc2c1CC(C(C)C)OC2 (stereo not given)	–	146% (active)
Cc1ccccc1NC(=O)C(=O)NNC(=O)COc1ccc2ccccc2c1	–	300% (active)
CN(CC(=O)Nc1c(Cl)cccc1Cl)C(=O)c1n[nH]c2ccccc12	inactive	–
CC(Oc1ccc(Cl)cc1Cl)C(=O)NC(=S)N1CCc2ccccc21 (stereo not given)	–	172% (active)
O=C(NC1CCCC1)C(c1cccnc1)N(C(=O)c1csnn1)C1CC1 (stereo not given)	inactive	–
O=C(C1CCCCC1)N(CCN1CCCC1)c1nc2ccccc2s1	inactive	–
CC(C)Cn1c(=O)c(C(=O)N/N=C/c2cccc(F)c2)c(O)c2ccccc21	inactive	–
Cc1ccc(-c2nc3ccc(Cl)cc3c(=O)n2O)cc1	–	523% (active)
CCOC(=O)C(=Cc1cc(=O)c(OC)co1)C(=O)OCC	inactive	–
COc1ccc(NC(=O)CN(C)C(=O)c2ccc(N3CCOCC3)c([N+](=O)[O-])c2)cc1	–	186% (active)
O=C(NC(=S)Nc1ccccc1)c1cc(-c2ccccc2)nc2ccccc12	–	194% (active)

Molecular target: Potassium voltage-gated channel subfamily KQT member 1 (Homo sapiens) (UniProt P51787)
Sequence (P51787 whole entry, looked up): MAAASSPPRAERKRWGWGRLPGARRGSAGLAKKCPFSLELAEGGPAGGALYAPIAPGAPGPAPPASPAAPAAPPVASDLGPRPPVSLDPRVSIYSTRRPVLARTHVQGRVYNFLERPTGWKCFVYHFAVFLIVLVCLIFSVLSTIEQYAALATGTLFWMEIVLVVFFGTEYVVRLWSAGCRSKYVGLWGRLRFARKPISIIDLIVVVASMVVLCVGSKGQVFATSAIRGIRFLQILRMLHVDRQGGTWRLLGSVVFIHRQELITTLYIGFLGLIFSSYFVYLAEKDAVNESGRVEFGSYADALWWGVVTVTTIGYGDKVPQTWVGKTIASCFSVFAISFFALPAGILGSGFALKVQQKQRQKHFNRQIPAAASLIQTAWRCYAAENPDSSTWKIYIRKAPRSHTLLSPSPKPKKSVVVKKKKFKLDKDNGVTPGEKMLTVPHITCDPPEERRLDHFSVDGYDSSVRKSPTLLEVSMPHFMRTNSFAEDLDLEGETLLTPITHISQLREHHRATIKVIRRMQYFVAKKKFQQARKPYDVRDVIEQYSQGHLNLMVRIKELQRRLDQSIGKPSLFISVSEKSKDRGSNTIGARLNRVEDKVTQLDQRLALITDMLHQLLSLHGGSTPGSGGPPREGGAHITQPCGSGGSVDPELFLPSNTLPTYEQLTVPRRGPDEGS
Experiment: KCNQ1 activators by electrophysiology – IonWorks patch clamp, KCNQ1-CHO cells, orthogonal assay for KCNQ1 potentiator project, confirmation (AID 493184)
Details: automated patch clamp current, at 10 µM; hits give high values
Method in brief: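 Read-out: Percent current increase versus pre-compound level | Assay system: CHO cells carrying KCNQ1 | Measured by: Automated perforated-patch electrophysiology | Medium: External bath solution at pH 7.4 | Dosing: One dose, 10 µM final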

SMILES	outcome
O=C(O)c1ccc2c(c1)C(=O)N(Cc1ccccc1)C2=O	inactive
Cc1cc(NC(=O)CSc2cn(CCNC(=O)c3ccc(F)cc3)c3ccccc23)no1	inactive
COc1cccc(N=Nc2ccc(O)c3ncccc23)c1	inactive
CC(C)(C)C1C/C(=C/c2ccccn2)C(=O)/C(=C/c2ccccn2)C1 (stereo not given)	inactive
COc1ccccc1C(=O)NNC(=O)C(=O)NCc1ccccc1	inactive
CC(Oc1ccc(Br)cc1)c1nc2c3ccccc3nc(=S)n2[nH]1 (stereo not given)	inactive
O=C(Nc1cccc2cccnc12)c1ccc(Br)o1	inactive
CCCCN(CCCC)C(=S)NC(=O)C(C)(C)C	inactive
O=C(Nn1c(Cc2cccs2)nc2ccccc2c1=O)c1cccs1	inactive
N=C1S/C(=C\c2ccco2)C(=O)N1c1nccs1	inactive
CC(=O)N(C)c1ccc(NC(=O)Cc2cccc3ccccc23)cc1	inactive
C/C(=N\NC(=O)c1cccc(F)c1)c1ccc(Br)s1	inactive
O=C(CCC(=O)N1CCOc2ccc(Cl)cc21)NCCN1CCOCC1	inactive
COC(=O)c1c(NS(=O)(=O)c2ccc3ccccc3c2)sc2c1CCCC2	inactive
CCn1c(CSc2nc3ccccc3n2C)nc2ccccc21	inactive
CCOC(=O)c1ccc(NC(=S)N2CCSC2c2ccc(Br)cc2)cc1 (stereo not given)	inactive
Cc1ccc(CN2CCN(/N=C/C(Br)=C\c3ccccc3)CC2)cc1	inactive
Cc1ccc(-c2cc(C(=O)NCc3ccccn3)c3ccccc3n2)cc1C	inactive
Cc1[nH]c(=S)sc1Cc1ccc(F)cc1	inactive
CCCCn1c(=S)[nH]c2ccccc2c1=O	inactive

SMILES	outcome
O=C(NC(=S)Nc1ccc2c(c1)OCCO2)c1ccco1	inactive
Fc1ccc(NC(=S)N/N=C/c2ccc(F)c(F)c2)c(F)c1	inactive
N#CC(c1ccc(Cl)cc1)c1ccc2c(C(F)(F)F)cc(C(F)(F)F)nc2n1 (stereo not given)	inactive
COc1cc(/C=N/Nc2snc(SC)c2C#N)ccc1O	inactive
COc1ccc(NC(=O)CC2C(=O)N(c3ccc(Cl)cc3)C(=S)N2NC(=O)c2cccc(F)c2)cc1 (stereo not given)	inactive
Cc1cc(S(=O)(=O)N2CCOCC2)ccc1OCC(=O)Nc1ccc(Br)cc1F	inactive
Cn1nccc1C(=O)NC(=S)Nc1cc(Cl)cc(Cl)c1	inactive
CC1CN(c2nc(-c3ccc(Br)cc3)nnc2-c2ccccc2)CC(C)N1 (stereo not given)	inactive
CCOC(=O)c1sc(NC(=O)c2ccncc2)nc1C	inactive
CCOC(=O)c1c(NC(=S)NCCc2ccccc2)sc2c1CC(C(C)C)OC2 (stereo not given)	inactive
Cc1ccccc1NC(=O)C(=O)NNC(=O)COc1ccc2ccccc2c1	inactive
CN(CC(=O)Nc1c(Cl)cccc1Cl)C(=O)c1n[nH]c2ccccc12	inactive
CC(Oc1ccc(Cl)cc1Cl)C(=O)NC(=S)N1CCc2ccccc21 (stereo not given)	inactive
O=C(NC1CCCC1)C(c1cccnc1)N(C(=O)c1csnn1)C1CC1 (stereo not given)	inactive
O=C(C1CCCCC1)N(CCN1CCCC1)c1nc2ccccc2s1	inactive
CC(C)Cn1c(=O)c(C(=O)N/N=C/c2cccc(F)c2)c(O)c2ccccc21	inactive
Cc1ccc(-c2nc3ccc(Cl)cc3c(=O)n2O)cc1	inactive
CCOC(=O)C(=Cc1cc(=O)c(OC)co1)C(=O)OCC	inactive
COc1ccc(NC(=O)CN(C)C(=O)c2ccc(N3CCOCC3)c([N+](=O)[O-])c2)cc1	inactive
O=C(NC(=S)Nc1ccccc1)c1cc(-c2ccccc2)nc2ccccc12	inactive
